Consider 2 molecules from ChEMBL document CHEMBL5226322, “Harnessing the Role of HDAC6 in Idiopathic Pulmonary Fibrosis: Design, Synthesis, Structural Analysis, and Biological Evaluation of Potent Inhibitors” (J Med Chem, 2021).

The IC50 is the concentration that gives 50% inhibition.

Structures are written as SMILES. The source made the active and inactive calls. No cut-off for these calls is given here.

Data set [1] has as its target T1, Histone deacetylase 1 (Homo sapiens, UniProt Q13547). The experiment in a line: Inhibition of human recombinant HDAC1 using ZMAL (Z-(Ac)Lys-AMC) as fluorogenic substrate incubated for 120 mins by microplate reader assay.
Data set [2] has as its target T2, Protein deacetylase HDAC6 (Homo sapiens, UniProt Q9UBN7).
T2 sequence (Q9UBN7 whole entry): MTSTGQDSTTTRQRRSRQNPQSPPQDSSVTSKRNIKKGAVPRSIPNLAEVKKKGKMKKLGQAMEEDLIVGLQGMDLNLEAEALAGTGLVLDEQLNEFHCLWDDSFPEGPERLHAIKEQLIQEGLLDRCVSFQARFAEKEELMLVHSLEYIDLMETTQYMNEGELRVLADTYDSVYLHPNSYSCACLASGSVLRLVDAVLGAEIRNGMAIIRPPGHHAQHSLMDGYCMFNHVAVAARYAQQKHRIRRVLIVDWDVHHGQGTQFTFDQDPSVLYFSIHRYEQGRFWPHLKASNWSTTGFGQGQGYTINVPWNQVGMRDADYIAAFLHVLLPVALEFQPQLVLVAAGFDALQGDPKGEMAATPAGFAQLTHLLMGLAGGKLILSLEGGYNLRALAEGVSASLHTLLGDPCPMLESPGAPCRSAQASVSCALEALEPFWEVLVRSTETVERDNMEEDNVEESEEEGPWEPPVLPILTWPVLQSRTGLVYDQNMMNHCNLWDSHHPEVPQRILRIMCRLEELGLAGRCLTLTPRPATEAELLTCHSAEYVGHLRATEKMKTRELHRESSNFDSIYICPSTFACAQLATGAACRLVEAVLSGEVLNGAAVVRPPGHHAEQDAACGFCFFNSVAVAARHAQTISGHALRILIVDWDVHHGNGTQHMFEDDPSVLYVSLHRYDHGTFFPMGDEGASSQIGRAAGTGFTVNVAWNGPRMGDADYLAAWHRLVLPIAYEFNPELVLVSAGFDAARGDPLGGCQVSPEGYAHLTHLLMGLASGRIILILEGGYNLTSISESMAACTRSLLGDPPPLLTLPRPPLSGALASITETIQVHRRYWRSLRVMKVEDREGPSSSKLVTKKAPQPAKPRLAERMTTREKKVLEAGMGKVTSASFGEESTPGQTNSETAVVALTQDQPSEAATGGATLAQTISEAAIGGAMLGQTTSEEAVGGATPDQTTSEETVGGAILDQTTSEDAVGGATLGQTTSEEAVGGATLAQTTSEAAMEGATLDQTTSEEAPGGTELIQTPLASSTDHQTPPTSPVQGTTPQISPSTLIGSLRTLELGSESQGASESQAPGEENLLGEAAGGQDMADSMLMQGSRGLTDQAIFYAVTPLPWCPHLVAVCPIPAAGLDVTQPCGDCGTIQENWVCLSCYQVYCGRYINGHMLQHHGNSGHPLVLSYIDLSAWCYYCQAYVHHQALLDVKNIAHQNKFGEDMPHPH
The data set can be described thus: Inhibition of human recombinant HDAC6 using ZMAL (Z-(Ac)Lys-AMC) as fluorogenic substrate incubated for 120 mins by microplate reader assay.

The next data set has as its target T3, Histone deacetylase 8 (Homo sapiens, UniProt Q9BY41).
T3 sequence (Q9BY41 whole entry): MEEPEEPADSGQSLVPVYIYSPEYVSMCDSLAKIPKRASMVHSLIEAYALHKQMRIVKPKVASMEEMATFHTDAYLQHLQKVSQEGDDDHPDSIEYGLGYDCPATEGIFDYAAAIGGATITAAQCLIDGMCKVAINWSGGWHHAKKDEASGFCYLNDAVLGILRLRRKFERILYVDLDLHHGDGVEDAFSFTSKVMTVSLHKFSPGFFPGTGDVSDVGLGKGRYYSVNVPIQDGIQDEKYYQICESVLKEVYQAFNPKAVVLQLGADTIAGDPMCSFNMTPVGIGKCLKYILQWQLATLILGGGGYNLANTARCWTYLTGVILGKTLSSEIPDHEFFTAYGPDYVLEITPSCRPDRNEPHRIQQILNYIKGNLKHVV
The data set can be described thus: Inhibition of human recombinant HDAC8 using FLUOR DE LYS fluorometric substrate pre-incubated for 15 mins and followed by substrate addition and measured after 60 mins by microplate reader assay. The gist of the method:
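Recombinant human HDAC8 at 0.45 U/reaction with 0.5% DMSO; DMSO-only enzyme served as control. Enzyme preincubated 15 min with compound, then Fluor de Lys substrate added (50 μM final) for 1 h at 30 °C. Quenched with 2 μM TSA in Developer II for a further 1 h at 30 °C. Fluorescence read at ex 370/em 450 nm. IC50 from nonlinear dose-response fit.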

The nature of data set [3]: Metabolic stability in human liver microsome assessed as apparent decay constant at 5 uM in presence of NADPH incubated up to 60 mins by HPLC analysis. It is filed as ADME. The settings on record: microsomes, 1 h. Put shortly: (§1)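 Compound at 5 μM, added in MeCN, incubated at 37 °C in 100 mM phosphate buffer pH 7.4 with 0.5 mg/mL human liver microsomal protein. Reaction started with an NADPH-generating system (2 mM NADPH, glucose-6-phosphate, G6P dehydrogenase, MgCl2). Stopped with MeCN at time points over 0–60 min. Remaining compound measured by RP-18 HPLC-UV at 254 nm, in triplicate. First-order depletion constant k; CLint = k × incubation volume / microsomal protein.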
In general terms: Microsomes from liver hold many membrane-bound enzymes, among them those of drug oxidation.

Data set [4] deals with T1, Histone deacetylase 1. The experiment in a line: Inhibition of HDAC1 in human U87 cells assessed as increase in acetylation of histone H3 at 5 uM incubated for 30 hrs by western blot analysis. The class given is cell-based. The gist of the method: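 Whole lysates (35 μg) and acid-extracted histones (2 μg) run on SDS-PAGE and blotted for acetylated tubulin or acetyl-histone H3; GAPDH or H4 as loading controls.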

For another data set, the species on record is Homo sapiens. The experiment in a line: Inhibition of broncho-sphere formation in IPF patient derived human lung organoid assessed as inhibition of 3D organoid formation at 0.1 to 50 nM incubated for 14 days by Bright-field microscopy analysis. It is filed as functional. The settings on record: dose 0.1-50 nM, time 14.0 day. The gist of the method: (§2)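 Airway basal cells from bronchial brushings of IPF patients, 10⁴ cells in Matrigel on transwell inserts with 1:1 BEGM/DMEM. Treated 14 days (1–50 nM per methods; 0.1–50 nM per legend), medium changed every 7 days.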

For data set [5], the system named is Airway basal cell. The data set can be described thus: Inhibition of spheroid count in IPF patient derived human Airway basal cell assessed as reduction in sphere count at 20 to 50 nM incubated for 14 days by Bright-field microscopy analysis. The class given is functional, cell-based. Conditions: dose 20-50 nM, time 14.0 day. Put shortly:
as §2

A short description of data set [6]: Inhibition of cell proliferation in IPF patient derived human Airway basal cell incubated for 14 days by MTT assay. The class given is functional, cell-based. The settings on record: 336 h. The gist of the method: (§3)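 IPF patient airway basal cell 3D organoid cultures (10⁴ cells in Matrigel, 1:1 BEGM/DMEM) treated 14 days at 1–50 nM, medium changed weekly. Proliferation read by colorimetric MTT on day 14. Mean ± SEM of triplicates, n=3; repeated-measures ANOVA/Friedman test. Reported IC50 is the mean of the count-based and MTT-based IC50s.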

Data set [7] deals with Airway basal cell. The data set can be described thus: Inhibition of cell proliferation in IPF patient derived human Airway basal cell at 20 to 50 nM incubated for 14 days by MTT assay. The class given is functional, cell-based. Conditions: dose 20-50 nM, time 14.0 day. The gist of the method: as §3
A general note: Tetrazolium dyes change colour on reduction, which living cells bring about.

Data set [8] in a line: Metabolic stability in human liver microsome assessed as compound remaining at 5 uM in presence of NADPH by HPLC analysis. It is filed as ADME. Conditions: liver microsomes, read-out: Stability. The gist of the method:
as §1

T1 sequence (Q13547 whole entry): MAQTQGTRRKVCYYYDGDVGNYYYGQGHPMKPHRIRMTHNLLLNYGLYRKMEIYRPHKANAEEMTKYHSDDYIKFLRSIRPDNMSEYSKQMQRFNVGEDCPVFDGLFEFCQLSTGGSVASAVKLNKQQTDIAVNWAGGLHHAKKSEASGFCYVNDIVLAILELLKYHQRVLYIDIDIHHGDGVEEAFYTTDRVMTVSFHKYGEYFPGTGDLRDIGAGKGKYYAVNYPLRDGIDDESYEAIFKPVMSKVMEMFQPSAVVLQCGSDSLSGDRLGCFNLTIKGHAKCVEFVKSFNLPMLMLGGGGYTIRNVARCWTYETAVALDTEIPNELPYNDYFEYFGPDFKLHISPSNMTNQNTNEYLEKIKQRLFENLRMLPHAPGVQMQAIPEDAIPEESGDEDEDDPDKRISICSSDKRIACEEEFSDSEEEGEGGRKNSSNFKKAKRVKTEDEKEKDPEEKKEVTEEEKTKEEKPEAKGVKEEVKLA

With `CN1CCC2(CC1)c1ccccc1N(Cc1ccc(C(=O)NO)cc1)C2c1ccccc1F` (racemic), the IC50 at Histone deacetylase 1 [1] stood at 4.85 µM; in data set [2] it was 0.0285 µM; at Histone deacetylase 8, 3.49 µM; in data set [6] it was 0.00016 µM. Also, in data set [3], the K came out at 0.01297 min⁻¹. Further, the inhibition result at Histone deacetylase 1 [4], in the data set with Airway basal cell [5] and with Airway basal cell [7] was “Active” throughout. Moreover, the inhibition result in the data set listed under Homo sapiens was “Dose-Dependent Effect”. The remaining at 5 µM in [8] came to 100%.

As for `CC1(C)c2ccccc2N(Cc2ccc(C(=O)NO)cc2)C1c1cccnc1` (racemic), the 50% inhibitory concentration (IC50) at Histone deacetylase 1 [1] came to 5.33 µM; in data set [2] it was 0.0419 µM; on Histone deacetylase 8 it was 2.17 µM; in data set [6] it was 0.00731 µM. In addition, the K in data set [3] stood at 0.01357 min⁻¹. On Histone deacetylase 1 [4], the inhibition entry is “inactive”. The inhibition entry in the data set filed under Homo sapiens is “Dose-Dependent Effect”. The inhibition entry in the data set with Airway basal cell [5] and in the data set with Airway basal cell [7] was “Active” in each case. The remaining at 5 µM in data set [8] is 100%.
